Assay outcomes as filed in PubChem.
An excerpt weighted towards active compounds, which were near 1.4% of everything screened.
HKDC1 inhibitor: HKDC1 (human) hexokinase inhibition; Q2TB90; recombinant HKDC1, G6PDH/diaphorase resazurin coupled fluorescence; inhibition, % at 20 µM; 340,000 tested, 0.16% active; AID 493160;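 active = inhibition above about 35% when tested at 20 µM, limit read from the data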;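 note: plate controls were DMSO wells with enzyme for no effect and DMSO wells lacking enzyme for full effect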
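Incubation: 90 min at room temperature in dark / Material: recombinant HKDC1 (HK5) hexokinase enzyme, produced in-house / Quantity: enzyme 5 µg/mL final / Compound: one dose of 20 µM, 1% DMSO / Reagent: glucose and ATP substrates / Buffer or medium: Tris pH 8.0 buffer with MgCl2, Tween-20, BSA, BME / Technique: resorufin fluorescence at 613 nm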
iPSC survival up: enhancers of human iPSC single-cell survival. hiPSC single-cell survival, ATPlite luminescence; 100% = ROCK inhibitor wells, 0% = DMSO. survival enhancement, % at 20 µM. 360,000 tested, 0.044% active; in the data active = survival enhancement above about 18%;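 note: cells exposed to compounds for 16 hours before the ATP read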
A3A deaminase: human APOBEC3A DNA deaminase inhibition. P31941. recombinant A3A, FAM/TAMRA ssDNA deamination fluorescence. inhibition, % at 20 µM. 330,000 tested, 0.41% active. AID 493011;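 active = at least 40% inhibition at 20 µM here, with at most 30% in a related deaminase screen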;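 note: plate controls were A3A with DMSO for no effect and wells lacking A3A enzyme for full effect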
Target sequence (P31941 whole entry, looked up): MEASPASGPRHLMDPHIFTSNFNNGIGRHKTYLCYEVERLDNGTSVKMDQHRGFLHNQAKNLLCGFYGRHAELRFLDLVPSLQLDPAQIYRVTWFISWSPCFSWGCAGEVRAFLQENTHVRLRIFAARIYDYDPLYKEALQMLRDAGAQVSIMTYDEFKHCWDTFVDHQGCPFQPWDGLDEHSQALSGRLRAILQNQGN
A3G deaminase: blocks human APOBEC3G single-stranded DNA deamination; recombinant A3G, ssDNA deamination FAM/TAMRA fluorescence; inhibition, % at 20 µM; 330,000 tested, 0.28% active; AID 493012;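 active = inhibition of at least 40% at 20 µM, with no more than 30% in the related APOBEC3A deaminase screen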;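 note: plate controls were DMSO wells with A3G for no effect and wells lacking A3G enzyme for full effect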
Target sequence (Q9HC16 whole entry, looked up): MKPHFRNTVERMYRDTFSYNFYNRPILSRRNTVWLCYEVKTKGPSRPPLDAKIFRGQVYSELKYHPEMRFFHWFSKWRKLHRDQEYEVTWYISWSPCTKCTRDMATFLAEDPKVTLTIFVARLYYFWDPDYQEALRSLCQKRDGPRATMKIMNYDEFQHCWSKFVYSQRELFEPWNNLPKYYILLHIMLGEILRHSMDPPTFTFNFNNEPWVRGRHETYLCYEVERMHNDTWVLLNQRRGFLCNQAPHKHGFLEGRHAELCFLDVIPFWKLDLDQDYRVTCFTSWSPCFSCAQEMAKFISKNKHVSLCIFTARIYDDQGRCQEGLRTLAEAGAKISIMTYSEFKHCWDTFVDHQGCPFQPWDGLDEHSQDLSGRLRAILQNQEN
PfG6PD inh: PfG6PD (Plasmodium falciparum) enzyme inhibition. 350,000 tested, 0.78% active. PfGluPho enzyme, NADPH resazurin-diaphorase fluorescence. inhibition, % at 20 µM;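 active = inhibition reaching at least a set limit at 20 µM in the primary screen, cut at about 59% in these data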;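 note: 0% = DMSO wells with substrate and 100% = DMSO wells lacking glucose-6-phosphate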
HKDC1 act conf: confirmation of human HKDC1 activators. shares compounds with HKDC1 inhibitor. recombinant HKDC1, G6PDH/diaphorase resazurin fluorescence; stronger effect = lower value. inhibition, % at 20 µM. 740 tested, 14% active. AID 504708;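 active = inhibition at or below a set negative limit, negative inhibition meaning the enzyme was activated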
PfGluPho conf: confirmation of Plasmodium falciparum G6PD inhibitors. shares compounds with PfG6PD inh. recombinant PfGluPho, NADPH-diaphorase-resazurin fluorescence. inhibition, % at 20 µM. 2,400 tested, 34% active. AID 504753;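 active = inhibition of at least 50% at 20 µM in any single replicate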;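 note: 0% = DMSO with substrate and 100% = DMSO lacking glucose-6-phosphate substrate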
Diaphorase 10uM: diaphorase inhibition or oxidation at 10 uM NADPH | 820 tested, 39% active | inhibition, % at 20 µM | AID 504862 | shares compounds with PfG6PD inh | diaphorase-coupled resazurin reduction, fluorescence, NADPH 10 uM;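 active = average inhibition reaching 50% or more with the compound at 20 µM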;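 note: resorufin red fluorescence formed as diaphorase reduces resazurin using NADPH; 0% = DMSO with enzyme and 100% = DMSO without enzyme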
Diaphorase 30uM: diaphorase inhibition or oxidation at 30 uM NADPH | Diaphorase/resazurin coupled assay, resorufin fluorescence | inhibition, % at 20 µM | shares compounds with PfG6PD inh | 820 tested, 29% active;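 active = inhibition averaging 50% or more, tested at 20 µM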;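 note: 0% = DMSO with enzyme and 100% = DMSO wells lacking diaphorase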
Starred values were filed as active, the others as inactive; x = no result shown.

SMILES	HKDC1 inhibitor	iPSC survival up	A3A deaminase	A3G deaminase	PfG6PD inh	HKDC1 act conf	others
Cc1ccc(C(=O)/C=C/c2cc(Br)cc(Br)c2O)o1	36*	0	9	8	-8	9
Cc1ccc(-c2c(C)cc3oc(=O)cc(-c4ccccc4)c3c2C)cc1	2	4	1	2	0	x
O=C(O)c1ccc(N=Cc2c(O)ccc3ccccc23)cc1	33	0	-11	23	36	43
CC(=O)NC1C(=O)N(CCN2CCOCC2)c2ccc(Cl)cc21 (stereo not drawn)	82*	0	x	x	12	61
CC(C)(C)c1nnc(N/N=C/c2cc(Br)ccc2O)n(N)c1=O	-43	-2	x	x	-5	-49*
CC(Sc1cnccn1)C(=O)O (stereo not drawn)	12	1	-4	-8	-23	x
CCOC(=O)C1=C(Cc2ccc(OC)cc2)C(=O)c2ccccc2C1=O	71*	-3	x	x	95*	56
COc1ccc(CN2CCC2(C)C(=O)NCc2ccc3c(c2)OCO3)c2ccccc12 (stereo not drawn)	x	1	x	x	x	x
N#Cc1c(-c2ccc(Cl)cc2)c(-c2ccc(Cl)cc2)nn(CCOC(=O)CCC(=O)O)c1=O	-2	-1	x	x	-22	x
CCSC1=C(C#N)C(c2ccccc2Cl)CC(=O)N1 (stereo not drawn)	-2	-1	-8	-8	5	x
COCCN=c1scc(-c2ccco2)n1/N=C/c1ccc(O)c(O)c1O	21	0	51	70	55	x
Cc1ccc(C2CC(=O)N3CN(c4ccc(Br)cc4)CSC3=C2C#N)o1 (stereo not drawn)	0	0	63	72	54	x
O=c1[nH]c(=O)c2nc3c4ccccc4c4ccccc4c3nc2[nH]1	37*	-3	43	33	3	-2
CCc1nn(C(CC)C(=O)NCc2cccc(OC)c2OC)c(=O)c2cc3occc3n12 (stereo not drawn)	-5	0	-3	-6	-6	x
O=C(c1ccccc1)N1CCN(c2cc(Cl)nc3cc(-c4cccc(Cl)c4)nn23)CC1	x	0	x	x	6	x
Cc1c(C(=O)Oc2ccc(-c3cnc4ccccc4n3)cc2)cccc1[N+](=O)[O-]	-89	-1	2	5	42	-27
O=C(NCc1ccncc1)C(=O)N/N=C/c1ccc(OCc2ccccc2)cc1	-58	0	5	1	-30	-16
O=S(=O)(/N=C/c1c(O)ccc2ccccc12)c1ccccc1	44*	0	2	6	29	20
O=C(C1=C(O)C(=O)N(c2nc3ccc(Cl)cc3s2)C1c1ccco1)c1ccco1 (stereo not drawn)	36*	-1	88	41	12	-23
CCCCCCCCn1c2c(c(=N)c3ccccc31)CCC2	-12	-1	0	-6	-2	x
CCCNC(=O)C1(C)CCCN(Cc2cc(-c3ccccc3)nn2C)C1 (stereo not drawn)	x	-1	x	x	x	x
O=C1C=C(c2c(O)ccc3ccccc23)c2ccccc2C1=O	93*	-3	x	x	118*	78	PfGluPho conf=111*;Diaphorase 10uM=96*;Diaphorase 30uM=97*
CCOc1ccc(-n2c(C)cc(C(=O)CCl)c2C)cc1	35	0	1	4	8	28
N#C/C(=C\c1ccc(N2CCOCC2)o1)c1ccccc1	-9	-3	1	28	48	x
Cc1ccc(C2CC(=O)N3CN(Cc4ccco4)CSC3=C2C#N)cc1 (stereo not drawn)	3	-2	-1	5	59	x
SMILES	HKDC1 inhibitor	iPSC survival up	A3A deaminase	A3G deaminase	PfG6PD inh	HKDC1 act conf	others
Cc1cc(S(=O)(=O)Nc2noc3ccccc23)ccc1F	-5	0	-3	-8	-23	x
O=C(O)Cn1cnc2c(=S)nc[nH]c21	-5	0	-4	-9	19	x
N=C1N(c2ccccc2)C(=S)C(=Nc2ccccc2)N1c1ccccc1	-77	-1	x	x	65*	4	PfGluPho conf=26
CC(=NNC(=O)c1ccncc1)c1ccc(O)cc1O	-40	0	x	x	-38	-4
Cc1cccc(NC(=O)CSc2ncnc3nc[nH]c23)c1C	-3	0	34	8	-2	x
O=c1cc(-c2cccc(Br)c2)nc(-c2ccccc2F)o1	31	-1	0	-3	0	12
COc1ccc2nc(C)cc(SCC(=O)N/N=C/c3ccccc3)c2c1	-6	-1	-2	-5	59	x	PfGluPho conf=11
CC(=NNC(=S)SCc1ccccc1)c1ccccn1	-47	-1	x	x	-6	-28*
C=CCn1nc([N+](=O)[O-])nc1Sc1cccc2cccnc12	-47	1	2	-6	38	-52*
CCCC(=O)NC1=C(Cl)C(=O)c2ccccc2C1=O	60*	-2	x	x	128*	81	PfGluPho conf=116*;Diaphorase 10uM=99*;Diaphorase 30uM=97*
CC(OC(=O)C1CCN(S(=O)(=O)c2ccc(F)cc2)CC1)C(=O)NC1CCCCC1C (stereo not drawn)	-4	0	-1	-7	1	x
CC(=O)NC1C(=O)N(CCN2CCOCC2)c2ccc(C)cc21 (stereo not drawn)	86*	0	x	x	17	70
COc1cc(-c2ccc(Nc3ccccc3C(=O)O)c(OC)c2)ccc1Nc1ccccc1C(=O)O	42*	0	12	11	1	-6
CCC(C)Sc1cccc(-c2nc3cc(C)ccn3c2NC2CCCCC2)c1 (stereo not drawn)	3	-1	-4	4	8	x
NS(=O)(=O)c1ccc(N=C2C(=O)Nc3ccccc32)cc1	5	1	-4	-8	-18	x
COC(=O)Cc1cc(=O)[nH]c(/N=C(\N)Nc2ccc(C(C)C)cc2)n1	-6	0	1	-7	12	x
Nc1ccccc1N=c1ssnc1Cl	-3	1	x	x	59	x
COc1ccc(C2=CC3=C(Br)C(=O)C(C)(OC(=O)C4CCCC4)C(=O)C3=CO2)cc1 (stereo not drawn)	53*	-2	13	1	16	-18
CCN1C(=O)N[C@@H](CCc2ccccc2)[C@H](C(C)=O)[C@H]1C	-2	0	-4	-10	7	x
COc1ccc(-c2cc(N)n(CCC#N)n2)c(OC)c1	40*	-1	1	-3	-2	-35
Cc1cc(=O)[nH]c(SCc2nnc(-c3ccccc3)o2)n1	-4	2	-14	-4	-6	x
